ChEMBL document CHEMBL1156992, “Identification and hit-to-lead exploration of a novel series of histamine H4 receptor inverse agonists” (Bioorg Med Chem Lett, 2010)

Tests used:
[1] = Metabolic stability in rat microsomes assessed as drug remaining after 10 mins; assay type: ADME, Microsome; conditions: for remaining at 10 min: read-out: Stability
In short: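 Compound incubated with rat liver microsomes. Parent remaining measured after 10 min, expressed as percent.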

Histamine H4 receptor [2] = biological target: T1, Histamine H4 receptor (Homo sapiens, UniProt Q9H3N8); assay: Displacement of [3H]histamine dihydrochloride from human histamine H4 receptor after 2.5 hrs by scintillation proximity assay
In short: (§1)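 Human H4 receptor-expressing membranes (25 µg) incubated with 20 nM [³H]-histamine dihydrochloride and SPA beads. Buffer: 50 mM Tris pH 7.5, 5 mM EDTA, 0.5% BSA, 1% DMSO. Incubation 2.5 h at room temperature. Non-specific binding taken with excess histamine. Scintillation counting. IC50 from a 6-point semi-log dose-response, duplicate wells.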

[3] = Clearance in rat at 5 mg/kg, po; assay type: ADME, organism-based; parameters: dose 5 mg/kg, route oral; conditions: in vivo
In short: (§2)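 Rat pharmacokinetic study with oral dosing at 5 mg/kg.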

[4] = Half life in rat microsomes; assay type: ADME, Microsome
[5] = Oral bioavailability in rat at 5 mg/kg; assay type: ADME, organism-based; conditions: in vivo; in short: as §2
CYP1A2 = biological target: T2, CYP1A2 (Homo sapiens, UniProt P05177); assay: Inhibition of CYP1A2 at 1 uM; assay type: ADME
T2 sequence (P05177 whole entry): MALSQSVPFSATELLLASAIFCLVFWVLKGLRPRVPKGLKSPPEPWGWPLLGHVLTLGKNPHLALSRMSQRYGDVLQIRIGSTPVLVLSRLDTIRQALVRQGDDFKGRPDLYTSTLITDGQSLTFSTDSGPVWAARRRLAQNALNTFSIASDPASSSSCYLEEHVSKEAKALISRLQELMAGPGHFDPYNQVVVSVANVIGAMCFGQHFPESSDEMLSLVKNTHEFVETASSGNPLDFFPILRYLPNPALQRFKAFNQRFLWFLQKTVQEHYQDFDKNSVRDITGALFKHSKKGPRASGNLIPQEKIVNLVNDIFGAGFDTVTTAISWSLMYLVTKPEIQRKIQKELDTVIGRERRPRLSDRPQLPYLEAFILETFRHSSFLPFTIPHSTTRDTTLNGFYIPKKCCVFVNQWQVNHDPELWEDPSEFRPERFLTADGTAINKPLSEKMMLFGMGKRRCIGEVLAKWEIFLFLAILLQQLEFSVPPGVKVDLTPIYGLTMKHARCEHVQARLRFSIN
In short: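 CYP1A2 inhibition tested at 1 µM. Percent inhibition reported.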

[6] = Clearance in dog; assay type: ADME, organism-based, Canis lupus familiaris; conditions: in vivo
Histamine H4 receptor [7] = biological target: T1, Histamine H4 receptor; assay: Inverse agonist activity at human histamine H4 receptor assessed as inhibition of [35S]GTPgammaS binding after 15 mins by scintillation proximity assay; assay type: functional
[8] = Oral bioavailability in dog; assay type: ADME, organism-based, Canis lupus familiaris; conditions: in vivo
Rattus norvegicus = assay: Volume of distribution in rat at 5 mg/kg, po; assay type: ADME, organism-based; parameters: dose 5 mg/kg, route oral; conditions: in vivo; in short: as §2
[9] = Oral bioavailability in Cynomolgus monkey; assay type: ADME, organism-based, Macaca fascicularis; conditions: in vivo
Histamine H3 receptor = Histamine H3 receptor (Homo sapiens, UniProt Q9Y5N1); assay: Binding affinity to histamine H3 receptor
[10] = Clearance in Cynomolgus monkey; assay type: ADME, organism-based, Macaca fascicularis; conditions: in vivo
Histamine H1 receptor = Histamine H1 receptor (Homo sapiens, UniProt P35367); assay: Binding affinity to histamine H1 receptor
Histamine H4 receptor [11] = biological target: T1, Histamine H4 receptor; assay: Inverse agonist activity at human histamine H4 receptor assessed as inhibition of [35S]GTPgammaS binding after 15 mins by scintillation proximity assay relative to control; assay type: functional; parameters: concentration or dose not given beside the values
[12] = Volume of distribution in dog; assay type: ADME, organism-based, Canis lupus familiaris; conditions: in vivo
Histamine H2 receptor = Histamine H2 receptor (Homo sapiens, UniProt P25021); assay: Binding affinity to histamine H2 receptor
[13] = Volume of distribution in Cynomolgus monkey; assay type: ADME, organism-based, Macaca fascicularis; conditions: in vivo
Histamine H4 receptor [14] = biological target: T1, Histamine H4 receptor; assay: Displacement of [3H]histamine human recombinant histamine H4 receptor; in short: as §1

T1 sequence (Q9H3N8 whole entry): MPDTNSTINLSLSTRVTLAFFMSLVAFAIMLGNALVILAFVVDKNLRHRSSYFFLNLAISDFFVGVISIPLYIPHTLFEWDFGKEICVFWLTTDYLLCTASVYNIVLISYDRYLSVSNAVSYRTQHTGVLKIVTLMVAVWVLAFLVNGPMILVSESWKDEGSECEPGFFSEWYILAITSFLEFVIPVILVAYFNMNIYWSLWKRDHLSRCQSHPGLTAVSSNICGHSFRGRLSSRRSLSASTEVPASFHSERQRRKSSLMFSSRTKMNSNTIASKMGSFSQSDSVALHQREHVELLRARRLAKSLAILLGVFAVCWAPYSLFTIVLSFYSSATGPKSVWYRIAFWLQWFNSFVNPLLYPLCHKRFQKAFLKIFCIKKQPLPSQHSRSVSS
Sequence of Histamine H3 receptor (Q9Y5N1 whole entry): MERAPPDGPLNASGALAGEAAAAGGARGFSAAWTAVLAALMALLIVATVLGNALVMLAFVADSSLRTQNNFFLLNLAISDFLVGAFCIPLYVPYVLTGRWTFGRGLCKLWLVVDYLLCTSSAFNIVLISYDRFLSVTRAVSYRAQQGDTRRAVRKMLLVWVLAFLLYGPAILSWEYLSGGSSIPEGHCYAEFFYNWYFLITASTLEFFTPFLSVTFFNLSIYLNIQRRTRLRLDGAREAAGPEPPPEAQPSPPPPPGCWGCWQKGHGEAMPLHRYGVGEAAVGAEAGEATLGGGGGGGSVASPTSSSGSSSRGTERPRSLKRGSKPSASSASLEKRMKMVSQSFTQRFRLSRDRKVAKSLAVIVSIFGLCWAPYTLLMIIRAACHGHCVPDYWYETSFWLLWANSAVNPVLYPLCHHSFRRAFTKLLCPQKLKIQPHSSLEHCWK
Sequence of Histamine H1 receptor (P35367 whole entry): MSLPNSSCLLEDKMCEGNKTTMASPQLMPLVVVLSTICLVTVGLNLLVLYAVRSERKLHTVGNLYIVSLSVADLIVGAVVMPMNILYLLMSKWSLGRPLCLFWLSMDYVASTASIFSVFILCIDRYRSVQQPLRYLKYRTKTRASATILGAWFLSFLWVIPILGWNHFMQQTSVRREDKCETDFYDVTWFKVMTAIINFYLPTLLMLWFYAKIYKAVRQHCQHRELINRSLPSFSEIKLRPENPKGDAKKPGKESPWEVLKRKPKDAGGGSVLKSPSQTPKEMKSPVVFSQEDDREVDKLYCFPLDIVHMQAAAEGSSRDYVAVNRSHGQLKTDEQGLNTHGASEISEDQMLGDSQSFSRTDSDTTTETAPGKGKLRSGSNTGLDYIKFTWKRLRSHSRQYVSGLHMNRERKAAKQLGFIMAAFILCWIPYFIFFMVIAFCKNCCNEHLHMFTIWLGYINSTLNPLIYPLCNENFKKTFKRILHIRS
Sequence of Histamine H2 receptor (P25021 whole entry): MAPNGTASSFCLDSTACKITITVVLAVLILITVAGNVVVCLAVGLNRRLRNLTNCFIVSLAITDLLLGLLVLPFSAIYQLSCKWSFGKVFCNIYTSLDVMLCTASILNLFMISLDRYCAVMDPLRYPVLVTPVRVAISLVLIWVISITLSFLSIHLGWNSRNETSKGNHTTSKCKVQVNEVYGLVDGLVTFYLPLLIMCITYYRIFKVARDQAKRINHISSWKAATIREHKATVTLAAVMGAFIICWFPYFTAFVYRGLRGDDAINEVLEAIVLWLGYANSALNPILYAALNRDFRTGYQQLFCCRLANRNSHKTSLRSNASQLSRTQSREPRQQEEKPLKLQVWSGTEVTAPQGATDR

SMILES | remaining at 10 min [1] | IC50 (Histamine H4 receptor [2]) | also measured
CC1CN(c2ncnc3c2oc2ccc(Cl)cc23)CCN1C (stereo not drawn) | 1% | 1900 nM | –
CNC(=O)c1ccc2oc3c(N4CCC(NC)C4)ncnc3c2c1 (stereo not drawn) | – | > 30000 nM | –
CN[C@@H]1CCN(c2nc(N)nc3c2oc2ccc(Cl)cc23)C1 | 62% | 1 nM | CL/F [3]: 117 mL/min/kg; half-life [4]: 13 min; bioavailability [5]: 5%; inhibition at 1 µM (CYP1A2): 45%; clearance [6]: 52 mL/min/kg; IC50 (Histamine H4 receptor [7]): 3 nM; bioavailability [8]: 36%; Vd (Rattus norvegicus): 71 L/kg; bioavailability [9]: 99%; IC50 (Histamine H3 receptor): 5800 nM; clearance [10]: 62 mL/min/kg; IC50 (Histamine H1 receptor): > 30000 nM; inhibition (Histamine H4 receptor [11]): 138%; Vd [12]: 26 L/kg; IC50 (Histamine H2 receptor): > 30000 nM; Vd [13]: 25 L/kg
CN(C)C1CCN(c2ncnc3c2oc2ccc(Cl)cc23)C1 (stereo not drawn) | 18% | 21000 nM | –
Clc1ccc2oc3c(N4CCN5CCCC5C4)ncnc3c2c1 (stereo not drawn) | 0% | 236 nM | –
CN[C@@H]1CCN(c2ncnc3c2oc2ccc(Cl)cc23)C1 | – | 33 nM | Stability ([1]; 10 min): 92%; t1/2 [4]: 19 min; IC50 (Histamine H4 receptor [7]): 41 nM
CN1CCN(c2nc(C3CC3)nc3c2oc2ccc(Cl)cc23)CC1 | 8% | 310 nM | –
CN1CCN(c2nc(C(F)(F)F)nc3c2oc2ccc(Cl)cc23)CC1 | 7% | 83 nM | IC50 (Histamine H4 receptor [7]): 39 nM; inhibition (Histamine H4 receptor [11]): 100%
CN[C@@H]1CCN(c2ncnc3c2oc2ccc(C)cc23)C1 | 74% | 86 nM | –
CNC1(C)CCN(c2ncnc3c2oc2ccc(Cl)cc23)C1 (stereo not drawn) | – | 1400 nM | –
CN[C@H]1CCN(c2nc(N)nc3c2oc2ccc(Cl)cc23)C1 | 68% | 13 nM | half-life [4]: 21 min; IC50 (Histamine H4 receptor [7]): 4 nM
CNC1CCN(c2ncnc3c2oc2ccc(Cl)cc23)CC1 | – | > 10000 nM | –
CNC1CCN(c2nc(C)nc3c2oc2ccc(Cl)cc23)C1 (stereo not drawn) | 95% | 1600 nM | –
CN1CCN(c2nc(O)nc3c2oc2ccc(Cl)cc23)CC1 | 83% | 1000 nM | –
CN1C[C@@H]2C[C@H]1CN2c1ncnc2c1oc1ccc(Cl)cc12 | 75% | 111 nM | IC50 (Histamine H4 receptor [7]): 70 nM; inhibition (Histamine H4 receptor [11]): 105%
CN1CCN(c2nc(-c3ccccc3)nc3c2oc2ccc(Cl)cc23)CC1 | 40% | > 30000 nM | –
NC1CCN(c2ncnc3c2oc2ccc(Cl)cc23)C1 (stereo not drawn) | 107% | 126 nM | –
CN[C@H]1CCN(c2ncnc3c2oc2ccc(Cl)cc23)C1 | 103% | 285 nM | half-life [4]: 73 min; IC50 (Histamine H4 receptor [7]): 292 nM; inhibition (Histamine H4 receptor [11]): 122%

SMILES | remaining at 10 min [1] | IC50 (Histamine H4 receptor [2]) | also measured
CNC1CCN(c2ncnc3c2oc2ccc(C(=O)O)cc23)C1 (stereo not drawn) | 80% | > 30000 nM | –
COc1nc(N2CCN(C)CC2)c2oc3ccc(Cl)cc3c2n1 | 13% | 90 nM | –
CN1CCN(c2nc(C(=O)O)nc3c2oc2ccc(Cl)cc23)CC1 | 106% | > 10000 nM | –
CN[C@@H]1CCN(c2ncnc3c2oc2ccc(C(F)(F)F)cc23)C1 | 59% | 30 nM | –
CNC1CCN(c2ncnc3c2oc2ccc(C#N)cc23)C1 (stereo not drawn) | 95% | 6200 nM | –
Cc1nc(N2CCN(C)CC2)c2oc3ccc(Cl)cc3c2n1 | 0% | 37 nM | –
CN1C2CCC1CN(c1ncnc3c1oc1ccc(Cl)cc13)C2 | 62% | 440 nM | –
CN[C@@H]1CCN(c2nc(C(F)(F)F)nc3c2oc2ccc(Cl)cc23)C1 | – | 14200 nM | –
CNC1CCN(c2ncnc3c2oc2ccc(Cl)cc23)C1 (stereo not drawn) | 80% | 95 nM | –
CC1CN(c2ncnc3c2oc2ccc(Cl)cc23)CC(C)N1C (stereo not drawn) | – | 10000 nM | –
CN1CC2CCC1CN2c1ncnc2c1oc1ccc(Cl)cc12 (stereo not drawn) | 66% | 169 nM | –
CNC1CCN(c2ncnc3c2oc2ccc(-c4ccccc4)cc23)C1 (stereo not drawn) | 97% | > 10000 nM | –
CN[C@@H]1CCN(c2ncnc3c2oc2cc(Cl)ccc23)C1 | – | 171 nM | –
CN1CCN(c2ncnc3c2oc2ccc(Cl)cc23)CC1 | 1% | 19 nM | IC50 (Histamine H4 receptor [14]): 19 nM
CCNC1CCN(c2ncnc3c2oc2ccc(Cl)cc23)C1 (stereo not drawn) | – | > 10000 nM | –
CNC1CN(c2ncnc3c2oc2ccc(Cl)cc23)C1 | 89% | 87 nM | IC50 (Histamine H4 receptor [7]): 76 nM; inhibition (Histamine H4 receptor [11]): 149%
CNC1CCCN(c2ncnc3c2oc2ccc(Cl)cc23)C1 (stereo not drawn) | – | > 10000 nM | –
Clc1ccc2oc3c(N4CC5CCCNC5C4)ncnc3c2c1 (stereo not drawn) | – | 1400 nM | –
